Each block holds one compound with its values, some of them ahead of it. Calls of active or inactive are those of the source. No cut-off for these calls is given here.
Key:
[1] = target: T1, Tyrosine-protein phosphatase non-receptor type 1 (Homo sapiens, UniProt P18031); experiment: Inhibition of PTP1B (unknown origin) using pNPP as substrate
T1 sequence (P18031 whole entry): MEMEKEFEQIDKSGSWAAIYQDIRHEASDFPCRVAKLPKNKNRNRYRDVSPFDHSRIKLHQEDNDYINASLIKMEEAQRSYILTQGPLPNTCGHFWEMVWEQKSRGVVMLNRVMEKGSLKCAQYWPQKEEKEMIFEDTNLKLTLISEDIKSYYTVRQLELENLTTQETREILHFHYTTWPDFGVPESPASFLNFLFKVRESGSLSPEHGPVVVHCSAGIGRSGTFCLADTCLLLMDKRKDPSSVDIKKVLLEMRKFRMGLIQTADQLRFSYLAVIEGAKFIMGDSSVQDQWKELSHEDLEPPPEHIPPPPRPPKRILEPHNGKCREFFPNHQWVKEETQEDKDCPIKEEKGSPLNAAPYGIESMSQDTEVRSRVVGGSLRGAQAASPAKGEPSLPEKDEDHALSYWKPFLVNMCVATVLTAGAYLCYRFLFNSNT

[2] = species on record: Homo sapiens; experiment: Selectivity index, ratio of IC50 for inhibition of TCPTP (unknown origin) using pNPP as substrate to IC50 for inhibition of PTP1B (unknown origin) using pNPP as substrate
Method in brief: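 Both TCPTP and PTP1B IC50 values were measured by the same pNPP hydrolysis assay, derived by regression from triplicate dose-response data. The index is the TCPTP IC50 divided by the PTP1B IC50.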

[3] = target: T2, Tyrosine-protein phosphatase non-receptor type 6 (Homo sapiens, UniProt P29350); experiment: Inhibition of SHP1 (unknown origin) at 20 ug/ml using pNPP as substrate
T2 sequence (P29350 whole entry): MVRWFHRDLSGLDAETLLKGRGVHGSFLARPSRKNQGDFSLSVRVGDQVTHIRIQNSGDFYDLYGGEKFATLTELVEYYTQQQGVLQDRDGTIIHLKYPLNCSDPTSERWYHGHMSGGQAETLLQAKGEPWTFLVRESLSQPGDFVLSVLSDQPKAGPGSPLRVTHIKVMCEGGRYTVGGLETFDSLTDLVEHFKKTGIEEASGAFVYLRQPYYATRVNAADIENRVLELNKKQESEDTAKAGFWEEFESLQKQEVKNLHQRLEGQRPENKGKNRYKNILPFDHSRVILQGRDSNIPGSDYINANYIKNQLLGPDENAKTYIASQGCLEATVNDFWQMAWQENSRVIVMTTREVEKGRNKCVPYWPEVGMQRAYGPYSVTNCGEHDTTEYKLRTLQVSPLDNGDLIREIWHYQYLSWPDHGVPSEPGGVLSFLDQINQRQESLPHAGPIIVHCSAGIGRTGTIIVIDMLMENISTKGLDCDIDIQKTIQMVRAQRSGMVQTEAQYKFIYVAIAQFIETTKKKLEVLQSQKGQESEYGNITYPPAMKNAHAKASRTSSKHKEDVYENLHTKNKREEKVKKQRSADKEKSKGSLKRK
Method in brief: (§1)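 Single-point screen at 20 µg/mL of compound against each phosphatase (LAR, SHP-1, SHP-2), with pNPP hydrolysis as the read-out.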

[4] = target: T3, M-phase inducer phosphatase 2 (Homo sapiens, UniProt P30305); experiment: Inhibition of CDC25B (unknown origin) using pNPP as substrate
T3 sequence (P30305 whole entry): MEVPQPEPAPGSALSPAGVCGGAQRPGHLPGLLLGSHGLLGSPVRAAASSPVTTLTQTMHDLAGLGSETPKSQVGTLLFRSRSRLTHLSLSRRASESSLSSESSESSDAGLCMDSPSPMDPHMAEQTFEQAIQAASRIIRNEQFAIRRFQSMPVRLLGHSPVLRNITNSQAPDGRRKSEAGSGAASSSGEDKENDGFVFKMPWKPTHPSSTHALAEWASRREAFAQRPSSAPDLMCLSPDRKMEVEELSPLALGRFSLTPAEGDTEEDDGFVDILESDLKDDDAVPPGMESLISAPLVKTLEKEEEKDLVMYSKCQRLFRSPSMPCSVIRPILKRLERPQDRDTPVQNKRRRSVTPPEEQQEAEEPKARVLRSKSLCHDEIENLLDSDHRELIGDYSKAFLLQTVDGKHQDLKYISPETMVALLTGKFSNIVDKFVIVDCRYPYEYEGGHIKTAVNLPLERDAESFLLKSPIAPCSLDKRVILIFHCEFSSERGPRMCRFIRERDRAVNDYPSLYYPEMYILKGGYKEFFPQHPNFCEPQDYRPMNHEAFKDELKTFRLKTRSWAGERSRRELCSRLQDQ
Method in brief: (§2)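 Same pNPP-substrate phosphatase assay as for PTP1B, applied for selectivity. Compounds were first screened at 20 μg/mL, then tested over a dose range. IC50 was obtained by regression analysis and reported as mean ± SD of three replications. Oleanolic acid served as the positive control.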

[5] = target: T4, Tyrosine-protein phosphatase non-receptor type 2 (Homo sapiens, UniProt P17706); experiment: Inhibition of TCPTP (unknown origin) using pNPP as substrate
T4 sequence (P17706 whole entry): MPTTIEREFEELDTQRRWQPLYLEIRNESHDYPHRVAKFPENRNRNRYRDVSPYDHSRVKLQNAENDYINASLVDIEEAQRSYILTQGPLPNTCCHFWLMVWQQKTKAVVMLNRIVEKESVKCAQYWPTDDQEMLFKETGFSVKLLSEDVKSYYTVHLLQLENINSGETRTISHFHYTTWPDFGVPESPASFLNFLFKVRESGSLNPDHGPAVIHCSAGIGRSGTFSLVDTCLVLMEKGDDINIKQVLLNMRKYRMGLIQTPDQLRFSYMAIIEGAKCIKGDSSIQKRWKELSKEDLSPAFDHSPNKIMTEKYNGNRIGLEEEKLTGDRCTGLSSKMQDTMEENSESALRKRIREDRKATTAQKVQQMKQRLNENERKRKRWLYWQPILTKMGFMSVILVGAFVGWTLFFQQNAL

[6] = target: Receptor-type tyrosine-protein phosphatase F (Homo sapiens) (UniProt P10586); experiment: Inhibition of LAR (unknown origin) at 20 ug/ml using pNPP as substrate; method in brief: as §1
Chain of Receptor-type tyrosine-protein phosphatase F (Homo sapiens) (P10586 whole entry): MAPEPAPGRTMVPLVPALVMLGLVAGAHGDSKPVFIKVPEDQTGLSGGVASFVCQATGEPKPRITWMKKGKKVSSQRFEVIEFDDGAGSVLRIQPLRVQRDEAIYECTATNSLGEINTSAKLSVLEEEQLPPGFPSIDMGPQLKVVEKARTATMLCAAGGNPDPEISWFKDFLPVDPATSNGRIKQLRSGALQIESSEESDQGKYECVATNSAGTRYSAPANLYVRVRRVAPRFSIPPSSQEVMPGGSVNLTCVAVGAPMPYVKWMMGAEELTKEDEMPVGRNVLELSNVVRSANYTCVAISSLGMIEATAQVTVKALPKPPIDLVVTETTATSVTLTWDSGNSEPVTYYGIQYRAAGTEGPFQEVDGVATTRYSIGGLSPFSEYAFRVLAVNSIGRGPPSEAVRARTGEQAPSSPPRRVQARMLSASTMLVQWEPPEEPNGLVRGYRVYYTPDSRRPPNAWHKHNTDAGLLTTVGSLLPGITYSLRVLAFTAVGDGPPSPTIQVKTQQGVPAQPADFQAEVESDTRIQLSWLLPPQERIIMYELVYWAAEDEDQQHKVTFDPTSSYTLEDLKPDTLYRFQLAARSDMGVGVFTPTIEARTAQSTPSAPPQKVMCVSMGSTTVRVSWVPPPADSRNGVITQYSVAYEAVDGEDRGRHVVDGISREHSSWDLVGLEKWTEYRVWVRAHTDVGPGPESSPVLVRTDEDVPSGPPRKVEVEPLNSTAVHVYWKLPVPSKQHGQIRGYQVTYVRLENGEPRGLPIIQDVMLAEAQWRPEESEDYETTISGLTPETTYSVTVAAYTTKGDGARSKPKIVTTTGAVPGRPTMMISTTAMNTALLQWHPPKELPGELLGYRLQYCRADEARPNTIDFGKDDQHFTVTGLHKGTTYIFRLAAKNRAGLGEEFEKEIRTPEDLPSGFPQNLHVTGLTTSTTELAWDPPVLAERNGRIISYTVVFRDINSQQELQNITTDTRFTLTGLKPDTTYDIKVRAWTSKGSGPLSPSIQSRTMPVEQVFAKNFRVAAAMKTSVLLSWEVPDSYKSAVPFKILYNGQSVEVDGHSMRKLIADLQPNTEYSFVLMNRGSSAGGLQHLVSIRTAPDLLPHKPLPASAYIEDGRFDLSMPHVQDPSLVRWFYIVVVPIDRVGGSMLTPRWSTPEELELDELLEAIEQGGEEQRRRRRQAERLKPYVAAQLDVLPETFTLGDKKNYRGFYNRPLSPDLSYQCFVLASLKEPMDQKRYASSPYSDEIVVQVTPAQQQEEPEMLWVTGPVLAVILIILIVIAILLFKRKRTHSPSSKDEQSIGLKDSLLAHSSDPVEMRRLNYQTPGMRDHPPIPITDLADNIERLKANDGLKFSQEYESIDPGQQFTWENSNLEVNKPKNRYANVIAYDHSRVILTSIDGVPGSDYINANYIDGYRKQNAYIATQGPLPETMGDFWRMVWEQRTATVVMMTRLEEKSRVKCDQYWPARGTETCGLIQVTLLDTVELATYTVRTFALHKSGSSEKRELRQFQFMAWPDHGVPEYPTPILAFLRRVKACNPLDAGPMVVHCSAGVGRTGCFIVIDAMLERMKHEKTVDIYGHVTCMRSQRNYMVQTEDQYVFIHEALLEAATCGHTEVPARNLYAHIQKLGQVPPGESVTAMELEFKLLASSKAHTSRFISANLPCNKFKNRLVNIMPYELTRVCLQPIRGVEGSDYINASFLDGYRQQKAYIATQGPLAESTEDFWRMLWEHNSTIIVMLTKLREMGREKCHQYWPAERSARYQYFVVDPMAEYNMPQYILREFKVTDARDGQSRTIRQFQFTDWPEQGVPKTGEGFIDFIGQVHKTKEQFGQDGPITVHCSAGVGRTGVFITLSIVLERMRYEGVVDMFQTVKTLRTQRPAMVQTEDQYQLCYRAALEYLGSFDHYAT

[7] = target: T5, Tyrosine-protein phosphatase non-receptor type 11 (Homo sapiens) (UniProt Q06124); experiment: Inhibition of SHP2 (unknown origin) at 20 ug/ml using pNPP as substrate; method in brief: as §1
T5 sequence (whole entry): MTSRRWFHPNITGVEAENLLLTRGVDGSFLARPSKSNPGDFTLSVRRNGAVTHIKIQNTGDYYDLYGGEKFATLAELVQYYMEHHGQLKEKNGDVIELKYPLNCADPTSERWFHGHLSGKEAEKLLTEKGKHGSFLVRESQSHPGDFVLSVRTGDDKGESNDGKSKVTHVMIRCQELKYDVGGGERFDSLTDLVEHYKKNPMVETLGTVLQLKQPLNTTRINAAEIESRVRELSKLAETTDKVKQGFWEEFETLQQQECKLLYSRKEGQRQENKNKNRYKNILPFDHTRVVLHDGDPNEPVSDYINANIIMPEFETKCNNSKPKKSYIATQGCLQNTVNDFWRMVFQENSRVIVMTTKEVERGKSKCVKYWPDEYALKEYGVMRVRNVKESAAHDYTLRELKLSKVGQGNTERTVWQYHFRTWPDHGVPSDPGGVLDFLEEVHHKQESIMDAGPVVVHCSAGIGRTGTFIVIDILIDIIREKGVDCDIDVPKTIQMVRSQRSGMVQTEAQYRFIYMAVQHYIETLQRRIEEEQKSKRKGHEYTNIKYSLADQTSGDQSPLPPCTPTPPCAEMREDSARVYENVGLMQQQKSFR

[8] = target: T2, Tyrosine-protein phosphatase non-receptor type 6; experiment: Inhibition of SHP1 (unknown origin) using pNPP as substrate; method in brief: as §2
[9] = target: T6, Tyrosine-protein phosphatase non-receptor type 11 (Homo sapiens, UniProt Q06124); experiment: Inhibition of SHP2 (unknown origin) using pNPP as substrate; method in brief: as §2
T6 sequence (Q06124 whole entry): T5 sequence (whole entry)

[10] = target: T1, Tyrosine-protein phosphatase non-receptor type 1; experiment: Competitive type inhibition of PTP1B (unknown origin) using pNPP as substrate by Lineweaver-Burk plot analysis
[11] = target: T7, Tyrosine-protein phosphatase non-receptor type 1 (Homo sapiens) (UniProt P18031); experiment: Potency index, ratio of IC50 for oleanolic acid to IC50 for test compound for inhibition of PTP1B (unknown origin) using pNPP as substrate
T7 sequence (whole entry): T1 sequence (P18031 whole entry)
Method in brief: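 Both IC50 values come from dose-response inhibition of PTP1B with pNPP as substrate, fitted by regression (mean ± SD, n = 3). The ratio divides the IC50 of the reference PTP1B inhibitor by that of the test compound.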

[12] = target: T7, Tyrosine-protein phosphatase non-receptor type 1 (Homo sapiens); experiment: Time dependent inhibition of PTP1B (unknown origin) using pNPP as substrate

SMILES: O=C(O)CCCCCN1C(=O)/C(=C/c2cn(-c3ccccc3)nc2-c2ccc(Cl)cc2Cl)SC1=S
- IC50 [1]: 1.35 µM
- Ratio IC50 [2]: 2 to 9
- inhibition [3]: inactive
- IC50 [4]: 10.9 µM
- IC50 [5]: 5.63 µM
- inhibition [6]: inactive
- inhibition [7]: inactive

SMILES: O=C(O)CN1C(=O)/C(=C/c2cn(-c3ccccc3)nc2-c2ccc3ccccc3c2)SC1=S
- IC50 [1]: 4.78 µM
- Ratio IC50 [2]: 2 to 9
- IC50 [8]: 24.5 µM
- IC50 [4]: 11.3 µM
- IC50 [5]: 7.91 µM
- inhibition [6]: inactive
- IC50 [9]: 20.9 µM

SMILES: Cc1ccc(-c2nn(-c3ccccc3)cc2/C=C2\SC(=S)N(CC(=O)O)C2=O)cc1
- IC50 [1]: 14.7 µM

SMILES: O=C(O)CCCCN1C(=O)/C(=C/c2cn(-c3ccccc3)nc2-c2ccc(Cl)cc2Cl)SC1=S
- IC50 [1]: 0.67 µM
- Ratio IC50 [2]: 2 to 9
- inhibition [3]: inactive
- IC50 [4]: 28.1 µM
- Ki [10]: 0.31 µM
- IC50 [5]: 5.77 µM
- inhibition [6]: inactive
- inhibition [7]: inactive
- Ratio IC50 [11]: 2.5
- TDI [12]: inactive

SMILES: O=C(O)CN1C(=O)/C(=C/c2cn(-c3ccccc3)nc2-c2cccc(Cl)c2)SC1=S
- IC50 [1]: 13.2 µM

SMILES: O=C(O)[C@@H](Cc1ccccc1)N1C(=O)/C(=C/c2cn(-c3ccccc3)nc2-c2ccc3ccccc3c2)SC1=S
- IC50 [1]: 1.81 µM
- Ratio IC50 [2]: 2 to 9
- inhibition [3]: inactive
- IC50 [4]: 6.12 µM
- Ki [10]: 0.7 µM
- IC50 [5]: 4.61 µM
- inhibition [6]: inactive
- inhibition [7]: inactive
- TDI [12]: inactive

SMILES: O=C(O)[C@@H](Cc1ccccc1)N1C(=O)/C(=C/c2cn(-c3ccccc3)nc2-c2cccc(Br)c2)SC1=S
- IC50 [1]: 2.76 µM

SMILES: O=C(O)CCN1C(=O)/C(=C/c2cn(-c3ccccc3)nc2-c2ccc(Cl)cc2Cl)SC1=S
- IC50 [1]: 7.93 µM
- Ratio IC50 [2]: 2 to 9
- inhibition [3]: inactive
- IC50 [4]: 17.1 µM
- IC50 [5]: 14 µM
- inhibition [6]: inactive
- inhibition [7]: inactive

SMILES: O=C(O)[C@@H](Cc1ccccc1)N1C(=O)/C(=C/c2cn(-c3ccccc3)nc2-c2ccccc2Cl)SC1=S
- IC50 [1]: 4.89 µM

SMILES: COc1ccc(-c2nn(-c3ccccc3)cc2/C=C2\SC(=S)N([C@H](Cc3ccccc3)C(=O)O)C2=O)cc1
- IC50 [1]: 7.09 µM

SMILES: O=C(O)[C@@H](Cc1ccccc1)N1C(=O)/C(=C/c2cn(-c3ccccc3)nc2-c2ccc(Cl)cc2)SC1=S
- IC50 [1]: 2.1 µM

SMILES: O=C(O)CCN1C(=O)/C(=C/c2cn(-c3ccccc3)nc2-c2ccc(Cl)cc2)SC1=S
- IC50 [1]: 6.58 µM

SMILES: O=C(O)[C@@H](Cc1ccccc1)N1C(=O)/C(=C/c2cn(-c3ccccc3)nc2-c2ccc(Cl)cc2Cl)SC1=S
- IC50 [1]: 3.56 µM
- Ratio IC50 [2]: 2 to 9
- IC50 [8]: 16.8 µM
- IC50 [4]: 13.7 µM
- IC50 [5]: 12.7 µM
- inhibition [6]: inactive
- IC50 [9]: 16.7 µM

SMILES: Cc1ccc(-c2nn(-c3ccccc3)cc2/C=C2\SC(=S)N([C@H](Cc3ccccc3)C(=O)O)C2=O)cc1
- IC50 [1]: 2.05 µM

SMILES: O=C(O)CN1C(=O)/C(=C/c2cn(-c3ccccc3)nc2-c2cccc(Br)c2)SC1=S
- IC50 [1]: 12.1 µM

SMILES: O=C(O)[C@@H](Cc1ccccc1)N1C(=O)/C(=C/c2cn(-c3ccccc3)nc2-c2ccc(Br)cc2)SC1=S
- IC50 [1]: 4.42 µM

SMILES: O=C(O)CCCN1C(=O)/C(=C/c2cn(-c3ccccc3)nc2-c2ccc(Cl)cc2)SC1=S
- IC50 [1]: 2.27 µM

SMILES: O=C(O)CCCN1C(=O)/C(=C/c2cn(-c3ccccc3)nc2-c2ccc(Cl)cc2Cl)SC1=S
- IC50 [1]: 3.66 µM
- Ratio IC50 [2]: 2 to 9
- inhibition [3]: inactive
- IC50 [4]: 13.8 µM
- IC50 [5]: 9.18 µM
- inhibition [6]: inactive
- inhibition [7]: inactive

More lines, in order of falling IC50 [1], values ahead:

- IC50 [1]: 24.6 µM
SMILES: COc1ccccc1-c1nn(-c2ccccc2)cc1/C=C1\SC(=S)N(CC(=O)O)C1=O

- IC50 [1]: 14.2 µM
SMILES: O=C(O)CN1C(=O)/C(=C/c2cn(-c3ccccc3)nc2-c2ccc(Br)cc2)SC1=S

- IC50 [1]: 9.24 µM
SMILES: O=C(O)CN1C(=O)/C(=C/c2cn(-c3ccccc3)nc2-c2ccc([N+](=O)[O-])cc2)SC1=S

- IC50 [1]: 6.37 µM
SMILES: O=C(O)[C@@H](Cc1ccccc1)N1C(=O)/C(=C/c2cn(-c3ccccc3)nc2-c2ccccc2)SC1=S

- IC50 [1]: 6.3 µM
SMILES: COc1ccccc1-c1nn(-c2ccccc2)cc1/C=C1\SC(=S)N([C@H](Cc2ccccc2)C(=O)O)C1=O

- IC50 [1]: 4.95 µM
SMILES: COc1cccc(-c2nn(-c3ccccc3)cc2/C=C2\SC(=S)N([C@H](Cc3ccccc3)C(=O)O)C2=O)c1

- IC50 [1]: 3.57 µM
SMILES: O=C(O)[C@@H](Cc1ccccc1)N1C(=O)/C(=C/c2cn(-c3ccccc3)nc2-c2ccc([N+](=O)[O-])cc2)SC1=S

- IC50 [1]: 2.2 µM
SMILES: O=C(O)CCCCN1C(=O)/C(=C/c2cn(-c3ccccc3)nc2-c2ccc(Cl)cc2)SC1=S

- IC50 [1]: 1.85 µM
SMILES: O=C(O)CCCCCN1C(=O)/C(=C/c2cn(-c3ccccc3)nc2-c2ccc(Cl)cc2)SC1=S
